Test [1] has as its system Salmonella typhi. As to the kind of experiment: Antibacterial activity against Salmonella typhi by two-fold agar dilution method. It counts as functional, Salmonella enterica subsp. enterica serovar Typhi. Particulars: Salmonella enterica. The method, boiled down:
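MIC in µg/mL by twofold serial agar dilution on brain-heart infusion agar.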

The subject of test [2] is Streptococcus pyogenes. In words: Antibacterial activity against Streptococcus pyogenes C-203 by two-fold agar dilution method. The test is classed as functional. The method in brief:
(§1)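 MIC determined by twofold serial dilution in brain-heart infusion agar. Values are reported in µg/mL.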

Test [3] relates to Proteus mirabilis. As to the kind of experiment: Antibacterial activity against Proteus mirabilis by two-fold agar dilution method. The test is classed as functional. The method in brief:
as §1

The subject of test [4] is Klebsiella pneumoniae. In words: Antibacterial activity against Klebsiella pneumoniae 8045 by two-fold agar dilution method. The test is classed as functional. The method, boiled down: as §1
The subject of test [5] is Staphylococcus aureus. In words: Antibacterial activity against Staphylococcus aureus Smith by two-fold agar dilution method. It counts as functional. The method in brief:
as §1

Test [6] deals with Proteus vulgaris. In words: Antibacterial activity against Proteus vulgaris by two-fold agar dilution method. The test is classed as functional. The method in brief: as §1
In test [7] the test system is Pasteurella multocida. As to the kind of experiment: Antibacterial activity against Pasteurella multocida 10544 by two-fold agar dilution method. The test is classed as functional. The method, boiled down:
as §1

The subject of test [8] is Pseudomonas aeruginosa. As to the kind of experiment: Antibacterial activity against Pseudomonas aeruginosa by two-fold agar dilution method. The test is classed as functional, organism-based. The method in brief:
as §1

Test [9] has as its system Escherichia coli. In words: Antibacterial activity against Escherichia coli Juhl by two-fold agar dilution method. The test is classed as functional. The method in brief:
as §1

In test [10] the test system is Staphylococcus aureus. In words: Antibacterial activity against Staphylococcus aureus 45 by two-fold agar dilution method. It counts as functional. The method, boiled down: as §1
For test [11], the system named is Enterococcus. In words: Antibacterial activity against Enterococcus 89 by two-fold agar dilution method. The test is classed as functional. The method, boiled down:
as §1

Activity calls are given as the source filed them. No cut-off for these calls is given here.

On to `C/C(=N\c1ccc(Br)cc1)C1=C(O)[C@H](N)[C@@H]2Cc3c(c(O)c4c(O)c(C)ccc4c3C)C(=O)[C@]2(O)C1=O.Cl`, for which the minimum inhibitory concentration (MIC) in test [1] was found to be 3.1 µg/mL; in test [2], 12.5 µg/mL; in [3], 6.2 µg/mL; in test [4] it was 3.1 µg/mL; in [5], 12.5 µg/mL; in test [6] it was 6.2 µg/mL. Also, the MIC in [7] is 0.39 µg/mL; in test [9] it was 25 µg/mL; in test [10], 12.5 µg/mL; in test [11] it was 25 µg/mL. The outcome in [8] was inactive.

On to `C/C(=N\NC(=O)c1ccncc1)C1=C(O)[C@H](N)[C@@H]2Cc3c(c(O)c4c(O)c(C)ccc4c3C)C(=O)[C@]2(O)C1=O.Cl` (stereo in doubt), for which the MIC in test [1] came to 12.5 µg/mL; in [2], 12.5 µg/mL; in [3], 12.5 µg/mL; in [4], 12.5 µg/mL; in test [5], 50 µg/mL; in [6] it was 12.5 µg/mL. The minimum inhibitory concentration (MIC) in [7] is 6.2 µg/mL; in test [9], 50 µg/mL; in test [10], 50 µg/mL; in test [11], 50 µg/mL. Moreover, the result in [8] was inactive.

Take `C/C(=N\c1ccc(C)cc1)C1=C(O)[C@H](N)[C@@H]2Cc3c(c(O)c4c(O)c(C)ccc4c3C)C(=O)[C@]2(O)C1=O.Cl`: the MIC turned out to be 3.1 µg/mL in test [1]; 6.2 µg/mL in test [2]; 6.2 µg/mL in test [3]; 6.2 µg/mL in [4]; 12.5 µg/mL in test [5]; 6.2 µg/mL in test [6]. Further, the MIC in test [7] is 0.39 µg/mL; in test [9], 25 µg/mL; in [10], 12.5 µg/mL; in test [11] it was 25 µg/mL. Besides, the outcome in [8] was inactive.

With `C/C(=N\NC(=O)CC#N)C1=C(O)[C@H](N)[C@@H]2Cc3c(c(O)c4c(O)c(C)ccc4c3C)C(=O)[C@]2(O)C1=O.Cl`, the MIC in [1] came out at 12.5 µg/mL; in test [2] it was 50 µg/mL; in test [3] it was 12.5 µg/mL; in test [4], 12.5 µg/mL; in test [5], 50 µg/mL; in test [6], 12.5 µg/mL. Besides, the MIC in test [7] was determined as 1.56 µg/mL; in test [9], 50 µg/mL; in [10], 50 µg/mL; in [11] it was 50 µg/mL. Also, the result in test [8] was inactive.

`COc1ccc(C(=O)N/N=C(\C)C2=C(O)[C@H](N)[C@@H]3Cc4c(c(O)c5c(O)c(C)ccc5c4C)C(=O)[C@]3(O)C2=O)cc1.Cl` (stereo in doubt): the MIC in test [1] is 25 µg/mL; in test [2] it was 50 µg/mL; in test [3], 25 µg/mL; in test [4], 50 µg/mL; in [5], 100 µg/mL; in [6], 25 µg/mL. Moreover, the MIC in test [7] was 3.1 µg/mL; in [9], 100 µg/mL; in [10] it was 100 µg/mL; in test [11], > 100 µg/mL. The outcome in test [8] was inactive.

For the compound `C/C(=N\NC(=O)c1cccnc1)C1=C(O)[C@H](N)[C@@H]2Cc3c(c(O)c4c(O)c(C)ccc4c3C)C(=O)[C@]2(O)C1=O.Cl`, the minimal inhibitory concentration (MIC) is 100 µg/mL in test [1]; 100 µg/mL in test [2]; > 100 µg/mL in [3]; 100 µg/mL in [4]; > 100 µg/mL in test [5]; > 100 µg/mL in test [6]. Besides, the MIC was 12.5 µg/mL in [7], 100 µg/mL in [9], > 100 µg/mL in test [10] and > 100 µg/mL in test [11]. For the same compound, the result in [8] was inactive.

For the compound `C/C(=N\NC(N)=O)C1=C(O)[C@H](N)[C@@H]2Cc3c(c(O)c4c(O)c(C)ccc4c3C)C(=O)[C@]2(O)C1=O.Cl`, the MIC in test [1] was found to be 6.2 µg/mL; in [2], 25 µg/mL; in [3], 25 µg/mL; in [4] it was 12.5 µg/mL; in test [5] it was 25 µg/mL; in test [6], 12.5 µg/mL. For the same compound, the minimum inhibitory concentration (MIC) in test [7] came to 1.56 µg/mL; in [9] it was 25 µg/mL; in test [10], 25 µg/mL; in [11], 50 µg/mL. The outcome in test [8] was inactive.

For the compound `C/C(=N\NC(=O)c1ccc(O)cc1)C1=C(O)[C@H](N)[C@@H]2Cc3c(c(O)c4c(O)c(C)ccc4c3C)C(=O)[C@]2(O)C1=O.Cl` (stereo in doubt), the MIC was found to be 25 µg/mL in test [1]; 50 µg/mL in test [2]; 12.5 µg/mL in test [3]; 25 µg/mL in [4]; 50 µg/mL in test [5]; 12.5 µg/mL in test [6]. Further, the MIC in test [7] amounted to 3.1 µg/mL; in test [9], 50 µg/mL; in [10], 50 µg/mL; in test [11] it was 100 µg/mL. The outcome in [8] was inactive.

Turning to `C/C(=N\c1ccc(O)cc1)C1=C(O)[C@H](N)[C@@H]2Cc3c(c(O)c4c(O)c(C)ccc4c3C)C(=O)[C@]2(O)C1=O.Cl`, the MIC in test [1] came out at 6.2 µg/mL; in [2], 12.5 µg/mL; in test [3], 6.2 µg/mL; in test [4] it was 3.1 µg/mL; in [5], 12.5 µg/mL; in test [6], 3.1 µg/mL. In addition, the MIC in [7] was 0.78 µg/mL; in test [9], 50 µg/mL; in test [10], 12.5 µg/mL; in test [11] it was 25 µg/mL. The result in test [8] was inactive.

On to `C=CCNC(=O)N/N=C(\C)C1=C(O)[C@H](N)[C@@H]2Cc3c(c(O)c4c(O)c(C)ccc4c3C)C(=O)[C@]2(O)C1=O.Cl`, for which the MIC stood at 12.5 µg/mL in [1]; 12.5 µg/mL in test [2]; 6.2 µg/mL in test [3]; 6.2 µg/mL in [4]; 25 µg/mL in test [5]; 12.5 µg/mL in test [6]. The minimal inhibitory concentration (MIC) in [7] is 0.78 µg/mL; in [9], 25 µg/mL; in [10] it was 25 µg/mL; in [11], 50 µg/mL. The result in test [8] was inactive.

In the case of `C/C(=N\c1ccc(C(=O)O)cc1)C1=C(O)[C@H](N)[C@@H]2Cc3c(c(O)c4c(O)c(C)ccc4c3C)C(=O)[C@]2(O)C1=O.Cl`, the MIC in [1] stood at 1.5 µg/mL; in test [2], 3.1 µg/mL; in test [3], 3.1 µg/mL; in test [4] it was 1.56 µg/mL; in [5], 3.1 µg/mL; in test [6] it was 1.56 µg/mL. Also, the MIC in test [7] was 0.39 µg/mL; in test [9], 6.2 µg/mL; in test [10], 6.2 µg/mL; in test [11], 6.2 µg/mL. Further, in [8], the result was inactive.

As for `CNC(=O)N/N=C(\C)C1=C(O)[C@H](N)[C@@H]2Cc3c(c(O)c4c(O)c(C)ccc4c3C)C(=O)[C@]2(O)C1=O.Cl`, the MIC was determined as 25 µg/mL in [1]; 25 µg/mL in test [2]; 50 µg/mL in test [3]; 12.5 µg/mL in test [4]; 25 µg/mL in [5]; 25 µg/mL in [6]. The MIC in test [7] is 3.1 µg/mL; in [9], 50 µg/mL; in [10], 50 µg/mL; in test [11], 50 µg/mL. The result in test [8] was inactive.

For `C/C(=N\NC(=O)c1ccco1)C1=C(O)[C@H](N)[C@@H]2Cc3c(c(O)c4c(O)c(C)ccc4c3C)C(=O)[C@]2(O)C1=O.Cl` (stereo in doubt), the MIC was 25 µg/mL in [1]; 50 µg/mL in test [2]; 50 µg/mL in test [3]; 50 µg/mL in [4]; > 100 µg/mL in test [5]; 50 µg/mL in test [6]. The MIC was 3.1 µg/mL in [7], > 100 µg/mL in [9], > 100 µg/mL in [10] and > 100 µg/mL in [11]. Further, in test [8], the outcome was inactive.

With `C/C(=N\c1ccc(F)cc1)C1=C(O)[C@H](N)[C@@H]2Cc3c(c(O)c4c(O)c(C)ccc4c3C)C(=O)[C@]2(O)C1=O.Cl`, the minimum inhibitory concentration (MIC) in test [1] came out at 1.5 µg/mL; in [2], 3.1 µg/mL; in [3] it was 3.1 µg/mL; in [4], 1.56 µg/mL; in [5], 6.2 µg/mL; in [6], 1.56 µg/mL. The MIC in test [7] is 0.39 µg/mL; in test [9], 6.2 µg/mL; in test [10], 12.5 µg/mL; in test [11] it was 12.5 µg/mL. The outcome in [8] was inactive.

In the case of `C/C(=N\NC(=O)c1ccccc1O)C1=C(O)[C@H](N)[C@@H]2Cc3c(c(O)c4c(O)c(C)ccc4c3C)C(=O)[C@]2(O)C1=O.Cl`, the MIC in test [1], in [2], in [3], in test [4], in test [5] and in test [6] was > 100 µg/mL throughout. The MIC is 25 µg/mL in test [7], > 100 µg/mL in [9], > 100 µg/mL in test [10] and > 100 µg/mL in test [11]. Moreover, the outcome in [8] was inactive.

Consider `C/C(=N\NC(=O)Cc1ccccc1)C1=C(O)[C@H](N)[C@@H]2Cc3c(c(O)c4c(O)c(C)ccc4c3C)C(=O)[C@]2(O)C1=O.Cl`, for which the MIC in test [1] stood at 12.5 µg/mL; in [2], 12.5 µg/mL; in test [3], 12.5 µg/mL; in [4] it was 6.2 µg/mL; in test [5] it was 25 µg/mL; in [6], 12.5 µg/mL. In addition, the minimum inhibitory concentration (MIC) in test [7] is 6.2 µg/mL; in test [9], 50 µg/mL; in test [10] it was 25 µg/mL; in test [11], 50 µg/mL. The result in test [8] was inactive.

Regarding `C/C(=N\N(C)C)C1=C(O)[C@H](N)[C@@H]2Cc3c(c(O)c4c(O)c(C)ccc4c3C)C(=O)[C@]2(O)C1=O.Cl`, the minimum inhibitory concentration (MIC) in test [1] came to 3.1 µg/mL; in test [2], 6.2 µg/mL; in test [3] it was 6.2 µg/mL; in test [4], 6.2 µg/mL; in [5], 12.5 µg/mL; in test [6] it was 6.2 µg/mL. Moreover, the minimal inhibitory concentration (MIC) was 0.78 µg/mL in [7], 12.5 µg/mL in test [9], 12.5 µg/mL in test [10] and 6.2 µg/mL in test [11]. In addition, in [8], the result was inactive.

The values above are taken from ChEMBL document CHEMBL3244289, “Synthesis and antibacterial activity of 2'-substituted chelocardin analogues” (1979).
